ChEMBL document CHEMBL4130629 (J Med Chem, 2018)
Converted amounts (≈) assume the structure as drawn. Blank lines part the entries; values can stand above or below the compound they belong to.

What was measured:
[1] = Aqueous solubility of the compound at pH 1.5 to 8.2; assay type: physicochemical; conditions: buffer
How it was run: (§1)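 Aqueous solubility was measured across pH 1.5–8.2 at room temperature. Solution stability under acidic and neutral conditions, and solid-state stability, were followed for at least 24 h at 37 °C.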

[2] = Stability of the compound in solid state at 37 degC after 24 hrs; assay type: physicochemical; how it was run: as §1
[3] = Stability of the compound under neutral condition at 37 degC after 24 hrs; assay type: physicochemical; how it was run: as §1
[4] = molecular target: T1, Alkaline phosphatase, placental type (Homo sapiens, UniProt P05187); experiment: Prodrug activation in human hepatocytes assessed as BMS-626529 formation; assay type: cell-based
[5] = Prodrug activation in beagle dog plasma assessed as BMS-626529 formation 46 mg/kg, po bid; assay type: organism-based, Canis lupus familiaris; conditions: in vivo
[6] = Stability of the compound under acidic condition at 37 degC after 24 hrs; assay type: physicochemical; how it was run: as §1
[7] = Prodrug activation in Sprague-Dawley rat plasma assessed as BMS-626529 formation at <= 25 mg/kg, po after 3 hrs; assay type: organism-based; conditions: in vivo
How it was run: (§2)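 Rats were dosed orally with parent (solution in PEG-400/EtOH/0.1 N NaOH at ≤25 mg/kg; suspension at 200 mg/kg) or with prodrug as an aqueous solution. Plasma AUC of the parent drug was compared between the two.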

Canis familiaris [8] = experiment: Toxicity in beagle dog assessed as rapid emesis at 250 mg/kg, po qd; assay type: organism-based, Canis lupus familiaris; conditions: in vivo
[9] = Prodrug activation in beagle dog plasma assessed as BMS-626529 formation 125 mg/kg, po bid; assay type: organism-based, Canis lupus familiaris; conditions: in vivo
[10] = molecular target: T1, Alkaline phosphatase, placental type; experiment: Prodrug activation assessed as human placental alkaline phosphatase mediated BMS-626529 formation; conditions: isolated protein
[11] = Prodrug activation in Sprague-Dawley rat plasma assessed as BMS-626529 formation at 200 mg/kg, po after 3 hrs; assay type: organism-based; conditions: in vivo; how it was run: as §2
Homo sapiens = experiment: Prodrug activation in normal healthy human assessed as BMS-626529 formation at 100 to 1000 mg dosed as standard capsule formulation; assay type: organism-based; conditions: in vivo, po
How it was run: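 Single ascending dose phase 1 trial in normal healthy volunteers: prodrug given as a standard capsule at 100, 200, 400, 600, 800 and 1000 mg. Plasma exposure of the parent drug was measured.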

Rattus norvegicus = experiment: Oral bioavailability in Sprague-Dawley rat assessed as BMS-626529 formation at 5 mg/kg; assay type: ADME, organism-based; conditions: in vivo
[12] = Drug uptake in Sprague-Dawley rat plasma assessed as BMS-626529 level at 200 mg/kg, po after 3 hrs; assay type: ADME, organism-based; conditions: in vivo
[13] = Aqueous solubility of the compound at pH 1; assay type: physicochemical; conditions: buffer
How it was run: (§3)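 Crystalline solid sample; aqueous solubility measured in buffers at the stated pH.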

MT2 = experiment: Cytotoxicity against human MT2 cells assessed as decrease in cell viability after 3 days […]; assay type: functional; conditions: MT2, 72 h
Cynomolgus monkey = experiment: Oral bioavailability in cynomolgus monkey assessed as BMS-626529 formation at 5 mg/kg administered via gavage; assay type: ADME, organism-based, Macaca fascicularis; conditions: in vivo
[14] = Drug uptake in Sprague-Dawley rat plasma assessed as BMS-626529 level at <= 25 mg/kg, po after 3 hrs; assay type: ADME, organism-based; conditions: in vivo; how it was run: as §2
[15] = Permeability in human Caco2 cells; assay type: ADME, cell-based; conditions: Caco-2, read-out: permeability
[16] = tested on: Human immunodeficiency virus 1; experiment: Antiviral activity against recombinant pseudotyped HIV1 subtype A infected in human U87 cells expressing CD4/CCR5/CXCR4 by luciferase reporter gene assay; assay type: functional, organism-based; conditions: Human immunodeficiency virus 1, subtype A, U-87 MG
[17] = Aqueous solubility of the compound at pH 10; assay type: physicochemical; conditions: buffer; how it was run: as §3
[18] = molecular target: Envelope glycoprotein gp160 (Human immunodeficiency virus 1) (UniProt Q6QLK5); experiment: Binding affinity to HIV-1 JRFL gp120 assessed as half life for dissociation
Canis familiaris [19] = experiment: Oral bioavailability in beagle dog assessed as BMS-626529 formation at 5 mg/kg; assay type: ADME, organism-based, Canis lupus familiaris; conditions: in vivo
[20] = tested on: Human immunodeficiency virus 1; experiment: Antiviral activity against recombinant pseudotyped HIV1 subtype C infected in human U87 cells expressing CD4/CCR5/CXCR4 by luciferase reporter gene assay; assay type: functional, organism-based; conditions: Human immunodeficiency virus 1, subtype C, U-87 MG
[21] = AUC in Sprague-Dawley rat at 5 mg/kg, po after 24 hrs; assay type: ADME, organism-based; set-up: time < 24 hr, dose 5 mg/kg, route oral; conditions: in vivo
How it was run: (§4)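 Male Sprague-Dawley rats (300−350 g) with jugular vein and/or bile duct cannulas, n = 3 per route; dosed as a solution in PEG-400/ethanol (90/10). The iv dose was 1 mg/kg given as a 0.5 min bolus, with jugular blood sampled from 2 to 1440 min. The po dose was 5 mg/kg after an overnight fast, sampled from 15 to 1440 min. Plasma was taken from EDTA blood.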

[22] = AUC in beagle dog at 5 mg/kg, po; assay type: ADME, organism-based, Canis lupus familiaris; conditions: in vivo
How it was run: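 Crossover study in three male beagle dogs (12 ± 0.4 kg) with a one-week washout between routes; dosed in PEG-400/ethanol (90/10) with pH adjusted by 0.1 N NaOH. After an overnight fast, 5 mg/kg was given by oral gavage. Serial blood was drawn before dosing and at 15–1440 min.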

[23] = tested on: Human immunodeficiency virus 1; experiment: Antiviral activity against recombinant pseudotyped HIV1 subtype B infected in human U87 cells expressing CD4/CCR5/CXCR4 by luciferase reporter gene assay; assay type: functional, organism-based; conditions: Human immunodeficiency virus 1, subtype B, U-87 MG
[24] = Metabolic stability in human liver microsomes assessed as parent compound remaining after 10 mins; assay type: ADME, microsome; conditions: read-out: Stability
How it was run: (§5)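 Compound at 3 μM was incubated with human or rat liver microsomes, and the percentage of parent compound remaining was measured after 10 min.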

[25] = Metabolic stability in rat liver microsomes assessed as parent compound remaining after 10 mins; assay type: ADME, microsome; conditions: read-out: Stability; how it was run: as §5
[26] = Volume of distribution at steady state in Sprague-Dawley rat at 1 mg/kg, iv; assay type: ADME, organism-based; conditions: in vivo, read-out: Vdss; how it was run: as §4
[27] = tested on: Human immunodeficiency virus 1; experiment: Antiviral activity against ENV pseudotyped CCR5-tropic HIV1 […] infected in human HeLa67 cells after 3 days by luciferase reporter gene assay; assay type: functional, organism-based; conditions: Human immunodeficiency virus 1, HeLa67, 72 h
How it was run: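 Single-cycle infection with env-deleted, luciferase-reporter HIV-1 pseudotyped with the JRFL (CCR5) envelope, supplied by transfection; viral titers normalized by luminescence without compound. HeLa 67 cells were infected in the presence of compounds given as 3-fold serial dilutions made from 30 mM DMSO stocks.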

[28] = Oral bioavailability in Sprague-Dawley rat at 5 mg/kg; assay type: ADME, organism-based; conditions: in vivo; how it was run: as §4
[29] = Half life in Sprague-Dawley rat at 1 mg/kg, iv; assay type: ADME, organism-based; conditions: in vivo
Cytochrome P450 3A4 = Cytochrome P450 3A4 (Homo sapiens, UniProt P08684); experiment: Inhibition of CYP3A4 (unknown origin); assay type: ADME
[30] = tested on: Human immunodeficiency virus 1; experiment: Antiviral activity against HIV1 infected in patients assessed as reduction in maxmum viral RNA by measuring log10 viral copies at 800 mg, bid measured at day 8; assay type: functional
[31] = tested on: Human immunodeficiency virus 1; experiment: Antiviral activity against HIV1 infected in patients assessed as reduction in maxmum viral RNA by measuring log10 viral copies at 1800 mg, bid measured at day 8; assay type: functional
[32] = tested on: Human immunodeficiency virus 1; experiment: Antiviral activity against HIV1 infected in patients assessed as reduction in plasma viral load by measuring log10 viral copies at 800 mg, bid measured at day 8 (reference value: 0.02 log10 copies/ml); assay type: functional
[33] = AUC in cynomolgus monkey at 5 mg/kg, po administered via gavage; assay type: ADME, organism-based, Macaca fascicularis; conditions: in vivo
How it was run: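 Crossover study in three male cynomolgus monkeys (10 ± 0.8 kg) with a one-week washout between routes; dosed in PEG-400/ethanol (90/10) with pH adjusted by 0.1 N NaOH. After an overnight fast, 5 mg/kg was given by oral gavage. Serial blood was drawn before dosing and at 15–1440 min.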

[34] = Half life in human liver microsomes; assay type: ADME, microsome
[35] = Protein binding in human plasma; assay type: ADME, cell-free; conditions: read-out: PPB (converted)
[36] = tested on: Human immunodeficiency virus 1; experiment: Antiviral activity against HIV1 infected in patients assessed as reduction in plasma viral load by measuring log10 viral copies at 1800 mg, bid measured at day 8; assay type: functional
[37] = tested on: Human immunodeficiency virus 1; experiment: Selectivity ratio of EC50 for ENV pseudotyped CCR5-tropic HIV1 […] in presence of 40%human serum to EC50 for ENV pseudotyped CCR5-tropic HIV1 […] in absence of 40%human serum; assay type: functional
How it was run: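 Single-cycle assay: env-deleted HIV-1 firefly-luciferase reporter virus pseudotyped by transfection with the JRFL (CCR5-tropic) envelope; HeLa 67 cells infected with compound (DMSO stocks, 3-fold serial dilutions). Luciferase read 3 days post-infection.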

[38] = molecular target: Envelope glycoprotein gp160 (Human immunodeficiency virus 1, UniProt Q6QLK5); experiment: Inhibition of [3H]BMS-488043 binding to HIV-1 JRFL gp120 after 1 hr by scintillation counting method
Chain of Envelope glycoprotein gp160 (Q6QLK5 whole entry): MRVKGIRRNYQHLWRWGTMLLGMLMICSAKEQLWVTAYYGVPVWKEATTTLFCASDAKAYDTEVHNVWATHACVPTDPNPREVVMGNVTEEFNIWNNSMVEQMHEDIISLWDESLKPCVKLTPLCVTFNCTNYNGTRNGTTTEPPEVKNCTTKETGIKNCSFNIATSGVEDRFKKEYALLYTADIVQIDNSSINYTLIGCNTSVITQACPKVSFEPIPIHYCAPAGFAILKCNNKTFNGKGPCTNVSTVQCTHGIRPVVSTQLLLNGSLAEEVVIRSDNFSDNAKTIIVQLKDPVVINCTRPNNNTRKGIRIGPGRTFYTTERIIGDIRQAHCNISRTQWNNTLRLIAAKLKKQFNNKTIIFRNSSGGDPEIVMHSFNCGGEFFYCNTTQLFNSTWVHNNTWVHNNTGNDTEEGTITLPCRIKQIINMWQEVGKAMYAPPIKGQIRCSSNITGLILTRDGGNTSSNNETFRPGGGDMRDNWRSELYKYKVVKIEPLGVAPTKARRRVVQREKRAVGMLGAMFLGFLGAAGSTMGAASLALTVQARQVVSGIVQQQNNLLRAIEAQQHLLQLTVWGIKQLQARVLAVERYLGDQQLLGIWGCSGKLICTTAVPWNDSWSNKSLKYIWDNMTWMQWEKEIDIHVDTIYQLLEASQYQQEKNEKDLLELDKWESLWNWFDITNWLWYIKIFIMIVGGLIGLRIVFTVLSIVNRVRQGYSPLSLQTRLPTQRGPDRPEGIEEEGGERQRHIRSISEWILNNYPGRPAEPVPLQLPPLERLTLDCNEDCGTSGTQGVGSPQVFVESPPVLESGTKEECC

Chain of Envelope glycoprotein gp160 (Human immunodeficiency virus 1) (Q6QLK5 1-814): as the sequence (Q6QLK5 whole entry) above
T1 sequence (P05187 whole entry): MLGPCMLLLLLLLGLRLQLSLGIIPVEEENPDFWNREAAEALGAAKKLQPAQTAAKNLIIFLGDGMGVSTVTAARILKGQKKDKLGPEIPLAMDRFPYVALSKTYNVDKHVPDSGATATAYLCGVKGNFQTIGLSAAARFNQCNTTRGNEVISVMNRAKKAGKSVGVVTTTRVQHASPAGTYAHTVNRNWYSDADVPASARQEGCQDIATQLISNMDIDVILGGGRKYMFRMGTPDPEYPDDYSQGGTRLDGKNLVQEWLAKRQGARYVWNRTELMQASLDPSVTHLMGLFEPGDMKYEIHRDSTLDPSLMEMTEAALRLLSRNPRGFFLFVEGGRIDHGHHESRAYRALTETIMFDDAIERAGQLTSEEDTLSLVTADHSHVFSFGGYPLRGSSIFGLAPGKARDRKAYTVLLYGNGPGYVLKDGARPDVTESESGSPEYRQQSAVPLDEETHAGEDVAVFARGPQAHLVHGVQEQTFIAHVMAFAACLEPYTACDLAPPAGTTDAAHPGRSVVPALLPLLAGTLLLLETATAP
Chain of Cytochrome P450 3A4 (P08684 whole entry): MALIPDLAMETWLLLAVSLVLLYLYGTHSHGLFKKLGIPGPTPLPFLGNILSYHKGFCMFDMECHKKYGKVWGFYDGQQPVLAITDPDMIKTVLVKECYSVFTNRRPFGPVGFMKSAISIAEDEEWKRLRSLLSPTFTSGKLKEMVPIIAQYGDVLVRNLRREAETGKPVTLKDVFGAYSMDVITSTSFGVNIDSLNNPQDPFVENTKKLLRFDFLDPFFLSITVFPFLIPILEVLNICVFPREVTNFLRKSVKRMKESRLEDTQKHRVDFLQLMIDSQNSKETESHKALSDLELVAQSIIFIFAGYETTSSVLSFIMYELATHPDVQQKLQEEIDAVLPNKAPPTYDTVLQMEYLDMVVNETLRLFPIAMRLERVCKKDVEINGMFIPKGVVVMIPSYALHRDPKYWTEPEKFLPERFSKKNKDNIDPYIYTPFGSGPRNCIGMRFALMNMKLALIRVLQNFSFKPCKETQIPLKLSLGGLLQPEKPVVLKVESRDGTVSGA

solubility [1]: > 11000 µg/mL
Stability [2]: Stable
Stability [3]: Stable
Drug metabolism [4]: Metabolite_Detected
Drug metabolism [5]: Metabolite_Detected
Stability [6]: Stable
Drug metabolism [7]: Metabolite_Detected
Drug metabolism [9]: Metabolite_Detected
Drug metabolism [10]: Metabolite_Detected
Drug metabolism [11]: Metabolite_Detected
Drug metabolism (Homo sapiens): Dose-dependent effect
Compound: COc1cnc(-n2cnc(C)n2)c2c1c(C(=O)C(=O)N1CCN(C(=O)c3ccccc3)CC1)cn2COP(=O)(O)O.NC(CO)(CO)CO [FOSTEMSAVIR TROMETHAMINE]
Activity (Canis familiaris [8]): Toxic

bioavailability (Rattus norvegicus): 80 to 122%
Drug uptake [12]: Active
solubility [13]: 50 µg/mL (≈ 106 µM)
bioavailability (Cynomolgus monkey): 80 to 122%
Drug uptake [14]: Active
Papp [15]: 18.2 ×10⁻⁶ cm/s
IC50 [16]: 87.9 nM
solubility [17]: 70 µg/mL (≈ 148 µM)
T1/2 [18]: 7.63 h
bioavailability (Canis familiaris [19]): 80 to 122%
IC50 [20]: 7.09 nM
AUC at 24 h [21]: 111 µM·h
AUC [22]: 61 µM·h
IC50 [23]: 4.59 nM
Compound: COc1cnc(-n2cnc(C)n2)c2[nH]cc(C(=O)C(=O)N3CCN(C(=O)c4ccccc4)CC3)c12
CC50 (MT2): > 300000 nM

remaining at 10 min [24]: 83%
remaining at 10 min [25]: 97%
Papp [15]: 14.6 ×10⁻⁶ cm/s
Vd [26]: 0.4 L/kg
EC50 [27]: 0.09 nM
bioavailability [28]: 90%
half-life [29]: 2.6 h
IC50 (Cytochrome P450 3A4): 1000 nM
AUC at 24 h [21]: 48.7 µM·h
Compound: COc1cnc(-n2cncn2)c2[nH]cc(C(=O)C(=O)N3CCN(C(=O)c4ccccc4)CC3)c12
CC50 (MT2): > 300000 nM

AUC [33]: 28 µM·h
EC50 [27]: 0.88 nM
half-life [34]: > 1.67 h
fraction unbound [35]: 0.05
T1/2 [18]: 0.717 h
AUC at 24 h [21]: 15 µM·h
AUC [22]: 43 µM·h
Kd [38]: 19 nM
Compound: COc1ncc(OC)c2c(C(=O)C(=O)N3CCN(C(=O)c4ccccc4)CC3)c[nH]c12
CC50 (MT2): > 300000 nM
log(activity) [30]: 1.5 /ml
log(activity) [31]: 1.32 /ml
log(activity) [32]: 0.72 /ml
log(activity) [36]: 0.96 /ml
Ratio EC50 [37]: 1.9 - 3.7
